Assay [1] addresses T1, Calpain-2 catalytic subunit (Homo sapiens, UniProt P17655).
T1 sequence (P17655 whole entry): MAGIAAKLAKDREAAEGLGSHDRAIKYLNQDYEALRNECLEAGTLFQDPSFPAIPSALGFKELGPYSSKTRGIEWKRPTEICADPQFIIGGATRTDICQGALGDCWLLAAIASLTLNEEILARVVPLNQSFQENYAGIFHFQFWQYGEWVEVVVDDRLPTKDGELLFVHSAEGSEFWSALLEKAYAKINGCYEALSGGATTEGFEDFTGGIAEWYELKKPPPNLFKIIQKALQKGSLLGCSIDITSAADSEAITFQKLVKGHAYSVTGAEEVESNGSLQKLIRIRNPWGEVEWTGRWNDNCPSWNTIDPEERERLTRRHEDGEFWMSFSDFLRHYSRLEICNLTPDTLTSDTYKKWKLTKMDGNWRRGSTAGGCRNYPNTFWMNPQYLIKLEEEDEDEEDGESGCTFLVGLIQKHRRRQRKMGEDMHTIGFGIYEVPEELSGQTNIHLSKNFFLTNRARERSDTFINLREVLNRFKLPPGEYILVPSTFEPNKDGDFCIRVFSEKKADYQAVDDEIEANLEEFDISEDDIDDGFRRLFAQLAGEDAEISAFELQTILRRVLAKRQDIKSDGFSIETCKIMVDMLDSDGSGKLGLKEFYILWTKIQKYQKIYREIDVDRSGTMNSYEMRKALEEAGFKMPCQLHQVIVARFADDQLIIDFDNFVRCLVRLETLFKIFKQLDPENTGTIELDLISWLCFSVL
Nature of the assay: Inhibition of CAPN2 using BODIPY-labeled casein substrate by fluorometric analysis. In outline:
(§1)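 Quenched fluorogenic substrate: casein labelled with BODIPY (4,4-difluoro-5,7-dimethyl-4-bora-3a,4a-diaza-s-indacene-3-propionic acid). Proteolysis relieves the quenching, and the resulting rise in fluorescence is the read-out. IC50 was determined with an established protocol at the Lincoln University laboratory.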

Assay [2] has as its target T2, Calpain-1 catalytic subunit (Rattus norvegicus, UniProt P97571).
T2 sequence (P97571 whole entry): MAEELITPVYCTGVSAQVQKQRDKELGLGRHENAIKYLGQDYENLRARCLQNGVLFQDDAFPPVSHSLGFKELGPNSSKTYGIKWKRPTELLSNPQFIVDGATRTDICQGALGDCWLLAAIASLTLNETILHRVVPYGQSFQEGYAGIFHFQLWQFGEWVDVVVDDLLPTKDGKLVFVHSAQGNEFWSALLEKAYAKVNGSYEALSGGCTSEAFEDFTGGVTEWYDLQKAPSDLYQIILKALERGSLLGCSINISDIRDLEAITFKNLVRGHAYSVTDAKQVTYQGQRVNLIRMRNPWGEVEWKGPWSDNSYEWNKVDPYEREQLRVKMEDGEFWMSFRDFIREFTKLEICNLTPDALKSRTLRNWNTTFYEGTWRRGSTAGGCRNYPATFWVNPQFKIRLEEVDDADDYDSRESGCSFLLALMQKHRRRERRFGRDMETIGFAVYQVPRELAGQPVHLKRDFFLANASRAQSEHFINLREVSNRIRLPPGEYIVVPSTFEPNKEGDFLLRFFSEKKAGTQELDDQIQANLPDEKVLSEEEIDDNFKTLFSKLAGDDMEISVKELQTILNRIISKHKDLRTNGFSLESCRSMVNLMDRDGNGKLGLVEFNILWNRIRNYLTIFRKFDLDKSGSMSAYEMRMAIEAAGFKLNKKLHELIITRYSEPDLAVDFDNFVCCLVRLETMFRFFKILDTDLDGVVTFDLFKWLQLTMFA
Nature of the assay: Inhibition of rat CAPN1 using BODIPY-labeled casein substrate by fluorometric analysis.

Assay [3] in a line: Inhibition of ovine CAPN1 using BODIPY-labeled casein substrate by fluorometric analysis. Also on record: species or system Ovis aries. In outline: as §1
Assay [4] can be described thus: Inhibition of ovine CAPN2 using BODIPY-labeled casein substrate by fluorometric analysis. Further details: species or system Ovis aries. In outline:
as §1

Residues, ends and D or L forms follow the SMILES beside them. *: point of attachment. Tos = Cc1ccc(S(=O)(=O)*)cc1; Ms = CS(=O)(=O)*

The term IC50 denotes the point on the concentration scale where inhibition reaches its midpoint. As for `CC(C)C[C@@H]1NC(=O)[C@@H](NC(=O)OCc2ccccc2)Cc2ccc(cc2)OCCC[C@@H](C=O)NC1=O`, the IC50 in assay [1] is 850 nM.
In turn, `CC(C)C[C@@H]1NC(=O)[C@@H](NC(=O)OCc2ccccc2)Cc2ccc(cc2)OCCC[C@@H](CO)NC1=O` came in with an IC50 in assay [1] of 31000 nM.
With `CC(C)[C@@H]1NC(=O)[C@@H](NC(=O)OCc2ccccc2)Cc2ccc(cc2)OCCCC[C@@H](C=O)NC1=O`, the IC50 in assay [1] came to 85 nM.
Turning to `CC(C)C[C@@H]1NC(=O)[C@@H](NC(=O)OCc2ccccc2)Cc2ccc(cc2)OCCCCSC[C@@H](C=O)NC1=O`, in assay [1], the IC50 came out at 1010 nM.
`CC(C)C[C@@H]1NC(=O)[C@@H](NC(=O)OCc2ccccc2)Cc2ccc(cc2)OCCCCSC[C@@H](CO)NC1=O`: inhibition in assay [1] was half-maximal at 28000 nM (IC50).
For `CC(C)C[C@@H](C=O)NC(=O)[C@@H](NS(=O)(=O)c1ccc2ccccc2c1)C(C)C`, 10 nM corresponded to half-maximal inhibition in assay [2] (IC50).
For the compound `CC(C)[C@H](NS(=O)(=O)c1ccc2ccccc2c1)C(=O)N[C@H](C=O)Cc1ccccc1`, the IC50 in assay [2] turned out to be 14 nM.
In the case of `CC(C)[C@H](NS(=O)(=O)c1ccc(F)cc1)C(=O)N[C@H](C=O)Cc1ccccc1`, 27 nM corresponded to half-maximal inhibition in assay [2] (IC50). This IC50 is about 1.9-fold higher than that of the compound before.
Still for that read-out and setting: in the case of `CC(C)[C@H](NS(=O)(=O)c1ccc(F)cc1)C(=O)N[C@H](C=O)Cc1c[nH]c2ccccc12` it was 23 nM; in that of `CC(C)[C@H](NS(=O)(=O)c1ccc(F)cc1)C(=O)N[C@@H](C)C=O`, 630 nM; in that of `CC(C)C[C@@H](C=O)NC(=O)[C@@H](NS(=O)(=O)c1ccc(Cl)cc1)C(C)C`, 31 nM.
The compound `CC(C)[C@H](NS(=O)(=O)c1ccc(Cl)cc1)C(=O)N[C@H](C=O)Cc1ccccc1` showed an IC50 in assay [2] of 14 nM.
As to `CC(C)[C@H](NS(=O)(=O)c1ccc(Cl)cc1)C(=O)N[C@H](C=O)Cc1c[nH]c2ccccc12`, the midpoint of inhibition in assay [2], the IC50, lay at 13 nM.
As to `CCC[C@H](NS(=O)(=O)c1ccc(F)cc1)C(=O)N[C@H](C=O)CC(C)C`, the IC50 in assay [2] stood at 130 nM.
The compound `CCCC[C@H](NS(=O)(=O)c1ccc(F)cc1)C(=O)N[C@H](C=O)CC(C)C` registered an IC50 in assay [2] of 260 nM.
On the same count and under the same terms, in the case of `CC(C)C[C@@H](C=O)NC(=O)[C@H](C(C)C)N(C)S(=O)(=O)c1ccc(F)cc1` it was 21000 nM.
As for `CC(C)C[C@@H](C=O)NC(=O)[C@@H](NS(=O)(=O)c1ccc(F)cc1)C(C)C`, the figures for the IC50 in assay [3] and in assay [4] were 130 nM and 80 nM, respectively.
As to `CC(C)C[C@@H](C=O)NC(=O)[C@@H](NC(=O)c1ccc[nH]1)C(C)C`, the values for the IC50 in assay [3] and in assay [4] were 650 nM and 315 nM, respectively.
On the same counts, the results for `CC(C)C[C@@H](C=O)NC(=O)[C@@H](NC(=O)c1ccco1)C(C)C` are 790 nM and 135 nM.
Take `CC(C)C[C@@H](C=O)NC(=O)[C@@H](NC(=O)c1cccs1)C(C)C`: the IC50 in assay [3] is 680 nM; in assay [4] it was 100 nM.
As to `CC(C)C[C@@H](C=O)NC(=O)[C@@H](NC(=O)c1ccc(C=O)o1)C(C)C`, the IC50 in assay [3] was 960 nM; in assay [4], 100 nM.
For `CC(C)C[C@@H](C=O)NC(=O)[C@@H](NC(=O)c1ccc(C=O)s1)C(C)C`, the IC50 was found to be 440 nM in assay [3] and 85 nM in assay [4].
On to `Cc1ccc(C(=O)N[C@H](C(=O)N[C@H](C=O)CC(C)C)C(C)C)[nH]1`, for which the IC50 in assay [3] came to 340 nM; in assay [4], 110 nM.
Consider `COC(=O)c1ccc(C(=O)N[C@H](C(=O)N[C@H](C=O)CC(C)C)C(C)C)[nH]1`, for which the results for the IC50 in assay [3] and in assay [4] were 290 nM and 140 nM, respectively.
In the case of `CC(C)C[C@@H](C=O)NC(=O)[C@@H](NC(=O)c1cc(C=O)c[nH]1)C(C)C`, the figures for the IC50 in assay [3] and in assay [4] were 530 nM and 100 nM, respectively.
Consider `CC(C)C[C@@H](C=O)NC(=O)[C@@H](NC(=O)c1ccc(C=O)[nH]1)C(C)C`, for which the IC50 in assay [3] was 290 nM; in assay [4], 25 nM.
For `CC(C)C[C@@H](C=O)NC(=O)[C@@H](NC(=O)c1ccc(C=O)n1C)C(C)C`, the IC50 in assay [3] and in assay [4] was 150 nM throughout.
In the case of `CC(C)C[C@@H](C=O)NC(=O)[C@@H](NS(C)(=O)=O)C(C)C` (Ms-Val-Leu-aldehyde), half-maximal inhibition in assay [2] (IC50) was put at 830 nM.
Still for that read-out and setting: in the case of `Cc1ccc(S(=O)(=O)N[C@H](C(=O)N[C@H](C=O)CC(C)C)C(C)C)cc1` (Tos-Val-Leu-aldehyde) it was 28 nM; in that of `Cc1ccc(S(=O)(=O)N[C@H](C(=O)N[C@H](C=O)Cc2ccccc2)C(C)C)cc1` (Tos-Val-Phe-aldehyde), 18 nM.

(Values after ChEMBL document CHEMBL1921800, “Molecular modeling: a search for a calpain inhibitor as a new treatment for cataractogenesis” (J Med Chem, 2011).)
